# Shown are actives, neighbours in structure and some others; about 1.2% of the full set was active somewhere.
# PMI act satM6P – increases human PMI activity with near-saturating mannose 6-phosphate. activation factor at 20 µM. coupled PMI enzyme assay, resazurin fluorescence, 20 min; active compounds read high; 1 = untreated enzyme, 0 = substrate-free blank. P34949. 190,000 tested, 0.34% active. AID 1216;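 active means activation factor of 2 or more at 20 µM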
# Target sequence (P34949 whole entry, looked up): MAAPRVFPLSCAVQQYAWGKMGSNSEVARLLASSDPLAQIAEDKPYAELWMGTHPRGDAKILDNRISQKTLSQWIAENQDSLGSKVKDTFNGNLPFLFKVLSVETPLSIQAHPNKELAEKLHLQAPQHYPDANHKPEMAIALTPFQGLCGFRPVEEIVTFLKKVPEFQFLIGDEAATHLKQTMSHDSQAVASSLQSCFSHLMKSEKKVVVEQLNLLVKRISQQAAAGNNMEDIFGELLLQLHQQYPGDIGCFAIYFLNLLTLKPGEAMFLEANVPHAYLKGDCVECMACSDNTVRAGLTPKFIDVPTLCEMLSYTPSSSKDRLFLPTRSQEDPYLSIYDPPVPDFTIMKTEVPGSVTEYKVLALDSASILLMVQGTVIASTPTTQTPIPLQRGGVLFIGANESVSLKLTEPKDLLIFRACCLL
#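 Technique: Diaphorase-driven resazurin-to-resorufin fluorescence, excitation 544, emission 590 nm | Assay system: Human PMI in coupled enzyme assay | Times: Enzyme reaction with compound 20 min at room temperature | Medium: HEPES-buffered pH 7.4 with magnesium and detergent | Reagent: Mannose-6-phosphate 1.0 mM (near-saturating) plus 0.22 mM NADP+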
# PMI activator – increases human mannose-6-phosphate isomerase activity; activation factor at 20 µM; 190,000 tested, 0.005% active; AID 1214; P34949; purified human PMI, coupled resazurin fluorescence, 20 min; active compounds read high; 1 = vehicle control, 0 substrate-free wells;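 active means activation factor of 2 or more at 20 µM, relative to plate controls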
# Redox H2O2 prof – compounds producing H2O2 with reducing agent – biochemical, NIH compound library profiling, artefact control for MLSCN library redox annotation, primary screen; DTT-dependent redox cycling H2O2, phenol red/HRP absorbance; 100% = 100 µM peroxide control, 0% = buffer; activation, % at 10 µM; 200,000 tested, 0.03% active;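 active means activation of at least 50% relative to the plate's high and low controls in the primary single-dose screen; inactive means activation below 50%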;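 further: compound incubated with DTT at 0.8 mM final as the reducing agent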
# Diaphorase act – diaphorase activation or chemical reduction counter-screen; activation factor at 20 µM; 190,000 tested, 0.005% active; AID 1229; Diaphorase/resazurin coupled assay, resorufin fluorescence, 16 min; active compounds read high; 1 = vehicle wells, 0 = NADH-free wells;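 active means diaphorase activity raised at least twofold by the compound at 20 µM; inactive means activation factor below 2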
#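 System – purified diaphorase enzyme from Clostridium kluyveri · Input – enzyme 0.07 U/mL final · Also added – final NADH 0.114 mM, resazurin 0.1 mM · Measured by – fluorescence of resorufin, 544 nm excitation, 590 nm emission · Timing – 16 min enzyme reaction, ambient temperature · Measure – resorufin increase flagging diaphorase activators or reducers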
# Efa HMGR inh – E. faecalis class II HMG-CoA reductase inhibition | purified E. faecalis HMGR, NADPH absorbance 340 nm kinetic | inhibition, % at 10 µM | 190,000 tested, 0.41% active | AID 1066;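 active means inhibition above a set limit, the median over all tested compounds plus 3 SD, cut at about 9.5% in these data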;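 further: enzyme runs in reverse so mevalonate oxidation gives rising NADPH absorbance; 0% = complete reaction with DMSO and 100% = background rate lacking mevalonate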
# NCF1 inh – inhibitors of human p47phox binding. AID 1274. p47phox/p22phox peptide binding, fluorescence polarization, 2 h. inhibition, % at 24.7 µM. 220,000 tested, 0.53% active. P14598;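 active means inhibition above about 30%, limit read from the data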;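 further: 0% = p47phox with labelled peptide and 100% = labelled peptide alone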
# An asterisk follows results filed as active; nt = not tested or not shown; + = active, no number.
SMILES,PMI act satM6P,PMI activator,Redox H2O2 prof,Diaphorase act,Efa HMGR inh,NCF1 inh
Cc1cc(C)nc(SCc2ccc(C(=O)NNC(=O)Nc3cccc(Cl)c3)cc2)n1,0.9,0.9,-0.1,0.9,2.5,31.9*
COc1cccc2c(=O)cc(C)n(CC(=O)Nc3cccc(C)c3)c12,1,1,0.4,0.9,-3.8,-6.9
CNC(=S)NNC(=O)CNc1ccc(C)c(Cl)c1,1,1,0.5,1,-3.2,+
O=C(COc1cccc(Br)c1)NN=C1c2ccccc2-c2ccccc21,1,0.9,0.6,1,-2.8,68.2*
CC(=O)Nc1ccc(C(=O)N(C)c2ccccc2)cc1,0.9,0.9,0.3,0.8,-3.5,-1.8
C/C(=N\NC(=O)c1cccc(N/N=C(\C)c2cc(O)ccc2O)c1)c1cc(O)ccc1O,3*,1.8,1.2,0.8,-1.3,-50.8
O=C1CCCC/C1=N\Nc1ccc(OCc2ccccc2)cc1,2.5*,1.7,0.0,1,-3.4,-7.1
CC1(C)Cc2nc3sc4c(N(CCO)CCO)ncnc4c3cc2CO1,0.9,0.9,1.1,1,1.1,2.4
CC/C(=C/c1sc2ccc(C)cc2[n+]1CCO)SC,2.5*,1.8,0.2,0.8,3.8,-66.3
Cc1cc(OCC(=O)Nc2ccncc2)ccc1[N+](=O)[O-],0.9,1,-0.3,1,0.5,3.9
Nc1ccc(C(=O)O)c(O)c1,0.6,1,-0.3,0.8,-2.6,-10.2
CCN(CC)S(=O)(=O)c1cccc(NC(=O)c2cc(=O)[nH]c3ccccc23)c1,1,1,0.2,0.8,-12.6,-19.4
O=C(Nc1ccc(F)cc1)c1nc2c(nnn2Cc2cccc3ccccc23)c(=O)[nH]1,nt,nt,nt,nt,nt,-2.8
O=C(NCC1CCCO1)C1CCCCN1S(=O)(=O)c1ccc(F)cc1 (stereo not given),1.4,1.3,0.1,1,-1.5,36.0*
CCC(=C(c1ccc(OC)cc1)c1ccc(OC)cc1)c1cn(CC(O)CN2CCN(C)CC2)c2ccccc12 (stereo not given),1.1,1,-0.4,1.3,2.1,77.7*
O=c1[nH]c(CNCc2cccnc2)nc2ccccc12,0.8,0.9,-0.6,1,-2.8,-90.1
Cc1cc(NC(=O)CSc2ccc(-c3ccc4c(c3)OCO4)nn2)no1,1.2,1.1,0.4,0.9,0.4,nt
COC(=O)NNC(=O)CCCOc1ccc(Cl)cc1Cl,0.9,0.9,-0.5,0.9,-1.4,-4.4
O=S(=O)(c1ccccc1F)N1CCN(CC(O)c2ccccc2)CC1 (stereo not given),1,1,-0.1,0.9,-6.9,-18.8
CSc1ccc(CN2CCN(Cc3ccccc3)C(CCO)C2)cc1 (stereo not given),0.9,0.8,-1.5,0.8,10.9*,-15.8
CCCCCc1ccc(OCCOCCn2c[n+](C)c3ccccc32)c(CCCCC)c1,1.1,1.1,0.0,2*,-4.8,75.4*
COc1ccc(NC2CC(=O)N(c3ccccc3)C2=O)cc1 (stereo not given),1.1,1,-0.5,0.9,-5.8,-2.6
CC(C)c1ccc(/C=C2\CC/C(=C\C=N\N(C)C)C2=O)cc1,1,1,1.0,0.9,-3.6,76.4*
CCn1cc(C2CC(=O)NC2=O)c2ccccc21 (stereo not given),nt,nt,nt,nt,nt,-12.5
COc1ccc(-c2nc(C(N)=O)c3[nH]c(=O)n(-c4cccc(Cl)c4)c3n2)cc1OC,1,1,3.3,1.1,-3.0,36.9*
SMILES,PMI act satM6P,PMI activator,Redox H2O2 prof,Diaphorase act,Efa HMGR inh,NCF1 inh
CC/C(=C/c1sc2ccc(C)cc2[n+]1CCCS(=O)(=O)[O-])SC,2.7*,1.9,-0.1,0.9,-0.6,-4.6
COc1ccc(C2C(C(=O)c3ccccc3)=C(C)Nc3nc4ccccc4n32)cc1OC (stereo not given),0.8,0.9,1.3,0.9,3.5,34.4*
Cc1cccc(NC(=O)C(=O)NCc2ccc3c(c2)OCO3)c1C,0.9,0.8,-0.3,0.9,10.1*,-9.1
Cc1ccc(S(=O)(=O)NNc2ccccc2)cc1,2.1*,1.1,2.2,0.7,-5.5,13.1
O=C(NNc1ccccc1)C(CCO)C(=O)NNc1ccccc1,2.4*,1.8,0.4,1,-2.3,-1.1
COc1ccc(C(=O)/C=C/C(=O)N(CC(=O)NC2CCCCC2)Cc2ccc(F)cc2)c(O)c1,1,1,0.2,1.1,-3.8,33.2*
C/C(=N\Nc1ccc(C(=O)O)cc1)c1ccc(-n2ccnc2)cc1,2*,1.6,0.4,0.8,-15.8,-10.0
CC(C)OC(=O)NC(C)(C)COC(=O)Nc1cccc(Cl)c1,1,1,0.7,0.9,15.7*,-4.5
COc1cccc(NC(=O)c2ccc(-c3ccccc3[N+](=O)[O-])o2)c1,1,1.1,-0.4,0.9,-3.0,-4.0
Cc1noc(C)c1S(=O)(=O)N1CCC(C(=O)NCCN2CCC(C)CC2)CC1,0.9,0.9,0.4,0.9,11.1*,-11.3
Cc1cccc(OCC(=O)NNc2c3ccccc3nc3ccccc23)c1,0.9,0.9,-0.2,0.9,-5.0,-8.5
COc1cccc(/C=N/NC(=O)CNC(=O)COc2ccccc2)c1O,nt,nt,nt,nt,nt,81.6*
COc1ccc(OC)c(C2C(C(=O)c3ccccc3)=C(C)Nc3nc4ccccc4n32)c1 (stereo not given),0.8,0.9,0.7,0.9,4.0,-10.5
Cc1cc(C)nc(S/C=C/C(=O)c2ccc(F)cc2)n1,nt,nt,nt,nt,nt,-0.2
CSc1cccc(CN2CCN(Cc3ccccc3)C(CCO)C2)c1 (stereo not given),1.1,1,-0.8,1.1,-9.4,-10.9
Cc1ccc(C(=O)NN2C(=O)C3C4C=CC(C4)[C@@H]3C2=O)cc1 (stereo not given in full),nt,nt,nt,nt,nt,0.2
Cc1ccc(NC(=O)C(=O)NCCN2CCN(S(=O)(=O)c3ccccc3)CC2)cc1C,0.9,1,-0.6,0.8,5.7,2.2
CC(=O)Nc1cccc(CNCc2cccc(NC(C)=O)c2)c1,1,1,-1.7,1,-8.5,13.8
O=C(Nc1cccc(F)c1)c1ccccc1,1,0.9,0.3,0.9,-0.8,-6.0
COc1cc(/C=N/NC(=O)COc2c(C)cc([N+](=O)[O-])cc2C)ccc1OC(=O)c1ccccc1Br,0.9,0.8,-0.2,0.8,-0.4,-28.0
COc1ccc2[nH]c3c(=S)nc[nH]c3c2c1,2.6*,1.8,-0.6,0.7,0.1,-2.0
CCOC(=O)N1CCN(C(=S)Nc2ccc(C)cc2)CC1,1,1,0.0,0.9,1.1,-3.3
CCO/C=C1/C(=O)N(C(C)=O)c2ccccc21,2.6*,1.7,-2.4,1.1,-1.1,6.2
O=C/C(=C\Nc1ccc(C(=O)N2CCOCC2)cc1)c1nc2ccccc2o1,1,1.3,0.3,1.1,-3.7,-5.3
CSc1nc2ncc(C(=O)O)c(N)n2n1,1.1,1.2,-1.6,0.9,-5.1,-1.3

# Compound activity: PubChem, several laboratories
